From ChEMBL document CHEMBL1132142, “Extension of the polyanionic cosalane pharmacophore as a strategy for increasing anti-HIV potency” (J Med Chem, 1999)

Columns and labels:
[1] = target: C-X-C chemokine receptor type 4 (Homo sapiens) (UniProt P61073); assay: Compound was tested for binding of the mAb (12G5) to the Chemokine receptor type 4 at 3.7 uM
[2] = target: T-cell surface glycoprotein CD4 (Homo sapiens) (UniProt P01730); assay: Compound was tested for binding of the mAb (leu3a) to the CD4 receptor at 81 uM
In short: (§1)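 The assay measured Leu3a monoclonal antibody binding to cell-surface CD4 at each listed concentration. Read-out was % positive cells and % inhibition relative to controls, including an isotype mAb.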

[3] = target: T-cell surface glycoprotein CD4 (Homo sapiens) (UniProt P01730); assay: Compound was tested for binding of the mAb (leu3a) to the CD4 receptor at 0.13 uM
In short: as §1

[4] = target: T-cell surface glycoprotein CD4 (Homo sapiens) (UniProt P01730); assay: Compound was tested for binding of the mAb (leu3a) to the CD4 receptor at 0.65 uM
In short: as §1

[5] = target: T-cell surface glycoprotein CD4 (Homo sapiens) (UniProt P01730); assay: Compound was tested for binding of the mAb (leu3a) to the CD4 receptor at 92 uM
In short: as §1

[6] = target: C-X-C chemokine receptor type 4 (Homo sapiens) (UniProt P61073); assay: Compound was tested for binding of the mAb (12G5) to the Chemokine receptor type 4 at 0.65 uM
[7] = target: C-X-C chemokine receptor type 4 (Homo sapiens) (UniProt P61073); assay: Compound was tested for binding of the mAb (12G5) to the Chemokine receptor type 4 at 0.15 uM
[8] = target: C-X-C chemokine receptor type 4 (Homo sapiens) (UniProt P61073); assay: Compound was tested for binding of the mAb (12G5) to the CXCR4 receptor at 92 uM
[9] = target: C-X-C chemokine receptor type 4 (Homo sapiens) (UniProt P61073); assay: Compound was tested for binding of the mAb (12G5) to the Chemokine receptor type 4at 3.2 uM
[10] = target: C-X-C chemokine receptor type 4 (Homo sapiens) (UniProt P61073); assay: Compound was tested for binding of the mAb (12G5) to the CXCR4 receptor at 18 uM
[11] = target: T-cell surface glycoprotein CD4 (Homo sapiens) (UniProt P01730); assay: Compound was tested for binding of the mAb (leu3a) to the CD4 receptor at 0.15 uM
In short: as §1

[12] = target: T-cell surface glycoprotein CD4 (Homo sapiens) (UniProt P01730); assay: Compound was tested for binding of the mAb (leu3a) to the CD4 receptor at 16 uM
In short: as §1

[13] = target: C-X-C chemokine receptor type 4 (Homo sapiens) (UniProt P61073); assay: Compound was tested for binding of the mAb (12G5) to the Chemokine receptor type 4 at 18 uM
[14] = target: T-cell surface glycoprotein CD4 (Homo sapiens) (UniProt P01730); assay: Compound was tested for binding of the mAb (leu3a) to the CD4 receptor at 3.2 uM
In short: as §1

[15] = target: C-X-C chemokine receptor type 4 (Homo sapiens) (UniProt P61073); assay: Compound was tested for binding of the mAb (12G5) to the Chemokine receptor type 4 at 0.73 uM
[16] = target: T-cell surface glycoprotein CD4 (Homo sapiens) (UniProt P01730); assay: Compound was tested for binding of the mAb (leu3a) to the CD4 receptor at 3.7 uM
In short: as §1

[17] = target: T-cell surface glycoprotein CD4 (Homo sapiens) (UniProt P01730); assay: Compound was tested for binding of the mAb (leu3a) to the CD4 receptor at 0.73 uM
In short: as §1

[18] = target: C-X-C chemokine receptor type 4 (Homo sapiens) (UniProt P61073); assay: Compound was tested for binding of the mAb (12G5) to the Chemokine receptor type 4 at 3.2 uM
[19] = target: C-X-C chemokine receptor type 4 (Homo sapiens) (UniProt P61073); assay: Compound was tested for binding of the mAb (12G5) to the Chemokine receptor type 4 at 0.13 uM
[20] = target: C-X-C chemokine receptor type 4 (Homo sapiens) (UniProt P61073); assay: Compound was tested for binding of the mAb (12G5) to the Chemokine receptor type 4 at 16 uM
[21] = target: C-X-C chemokine receptor type 4 (Homo sapiens) (UniProt P61073); assay: Compound was tested for binding of the mAb (12G5) to the Chemokine receptor type 4 at 81 uM
[22] = target: T-cell surface glycoprotein CD4 (Homo sapiens) (UniProt P01730); assay: Compound was tested for binding of the mAb (leu3a) to the CD4 receptor at 18 uM
In short: as §1

[23] = target: C-X-C chemokine receptor type 4 (Homo sapiens) (UniProt P61073); assay: Compound was tested for binding of the mAb (12G5) to the CChemokine receptor type 4 at 0.73 uM

Chain of C-X-C chemokine receptor type 4 (Homo sapiens) (P61073 whole entry, looked up): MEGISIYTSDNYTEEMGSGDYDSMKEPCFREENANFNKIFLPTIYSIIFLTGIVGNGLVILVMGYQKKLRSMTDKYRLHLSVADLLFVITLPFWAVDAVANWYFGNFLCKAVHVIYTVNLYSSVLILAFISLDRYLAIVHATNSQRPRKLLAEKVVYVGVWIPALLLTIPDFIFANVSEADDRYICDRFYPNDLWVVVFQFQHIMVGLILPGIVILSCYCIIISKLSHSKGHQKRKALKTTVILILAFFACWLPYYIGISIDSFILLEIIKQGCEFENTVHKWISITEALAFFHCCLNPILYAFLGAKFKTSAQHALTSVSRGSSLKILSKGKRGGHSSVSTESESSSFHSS

CC(C)CCCC(C)[C@H]1CC[C@H]2[C@@H]3CCC4C[C@@H](CCC=C(c5cc(Cl)c(OCc6ccc(C(=O)O)cc6)c(C(=O)O)c5)c5cc(Cl)c(OCc6ccc(C(=O)O)cc6)c(C(=O)O)c5)CC[C@]4(C)[C@H]3CC[C@]12C (some centres undefined)
Positive cells [1]: 99.4% | inhibition [1]: 0% | Positive cells [2]: 1.2% | inhibition [2]: 100% | Positive cells [3]: 99.8% | inhibition [3]: 0% | Positive cells [4]: 99.9% | inhibition [4]: 0% | Positive cells [5]: 1.4% | inhibition [5]: 100% | Positive cells [6]: 99.2% | inhibition [6]: 0% | inhibition [7]: 0% | Positive cells [8]: 99.8% | inhibition [8]: 0% | inhibition [9]: 0% | inhibition [10]: 0% | Positive cells [11]: 99.9% | inhibition [11]: 0% | Positive cells [12]: 2.1% | inhibition [12]: 100% | Positive cells [13]: 99.9% | Positive cells [14]: 3.2% | inhibition [14]: 99% | inhibition [15]: 0% | Positive cells [16]: 7.8% | inhibition [16]: 94% | Positive cells [17]: 99.1% | inhibition [17]: 4% | Positive cells [18]: 99.8% | Positive cells [19]: 99.1% | inhibition [19]: 0% | Positive cells [20]: 99.9% | inhibition [20]: 0% | Positive cells [21]: 99.8% | inhibition [21]: 0% | Positive cells [22]: 1.2% | inhibition [22]: 100% | Positive cells [23]: 99.3%
